Reference: ChEMBL document CHEMBL4431316, “New 6-Aminoquinoxaline Derivatives with Neuroprotective Effect on Dopaminergic Neurons in Cellular and Animal Parkinson Disease Models” (J Med Chem, 2016)
Active and inactive are the calls of the source. No cut-off for these calls is given here.

Key:
Rattus norvegicus [1] = organism: Rattus norvegicus; assay: (§1) Neuroprotective activity in Sprague-Dawley rat DA neuron death PD model assessed as survival of Th immunopositive cells at 50 uM after 10 days by immunofluorescence assay; format: functional
Method in brief: (§2)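 Midbrain cultures in which DA neurons die spontaneously and selectively through a mechanism involving immature astrocytes and calcium dyshomeostasis. Compounds were present for 10 days in vitro, screened at 50 µM (100 µM for one analog) and retested at 10 µM. dbcAMP 1 mM served as reference. Surviving TH+ neurons were counted and expressed as % of corresponding untreated control cultures.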

Astrocyte [2] = assay: Neuroprotective activity in Sprague-Dawley rat astrocytes assessed as [methyl-3H]thymidine incorporation at 10 to 50 uM after 8 days by liquid scintillation counting assay relative to control; format: functional
Method in brief: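 Glial proliferation in midbrain cultures measured as [methyl-3H]-thymidine incorporation at 8 DIV, with test compound 10-50 µM. DbcAMP 1 mM as positive control. Expressed as % of control.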

Astrocyte [3] = assay: Neuroprotective activity in Sprague-Dawley rat astrocytes assessed as effect on vimentin positive cell density and morphology at 10 uM by fluorescence microscopic method; format: functional, cell-based
Method in brief: (§3)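 Midbrain cultures labelled for vimentin, a glial marker. Density and morphology of glial cells scored semi-quantitatively by fluorescence microscopy. Compounds tested at 10 and 50 µM, one at 100 µM; dbcAMP as reference.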

[4] = as §1; format: functional; details: 240 h, read-out: Survival; method in brief: as §2
[5] = (§4) Neuroprotective activity in Sprague-Dawley rat DA neuron death PD model assessed as survival of Th immunopositive cells at 10 uM after 10 days by immunofluorescence assay relative to control; format: functional; details: 240 h, read-out: Survival; method in brief: as §2
Astrocyte [6] = assay: Neuroprotective activity in Sprague-Dawley rat astrocytes assessed as effect on vimentin positive cell density and morphology at 50 uM by fluorescence microscopic method; format: functional, cell-based; method in brief: as §3
[7] = Neuroprotective activity in Sprague-Dawley rat DA neuron death PD model assessed as survival of Th immunopositive cells at 1 mM after 10 days by immunofluorescence assay relative to control; format: functional; details: 240 h, read-out: Survival; method in brief: as §2
Rattus norvegicus [8] = organism: Rattus norvegicus; assay: Neuroprotective activity in Sprague-Dawley rat DA neuron death PD model assessed as increase in [2,5,6-3H]DA uptake at 1 mM after 10 days by liquid scintillation counting spectrometric analysis; format: functional
Method in brief: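 Midbrain cultures in which DA neurons die spontaneously and selectively. Treated with test compound (10-50 µM) or dbcAMP (1 mM, reference) up to 10 DIV. Tritium-labeled DA uptake quantified as a marker of DA cell function and differentiation. Uptake rate per TH+ neuron also derived. *P < 0.05 vs control.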

Astrocyte [9] = assay: Neuroprotective activity in Sprague-Dawley rat astrocytes assessed as effect on vimentin positive cell density and morphology at 1 mM by fluorescence microscopic method; format: functional, cell-based; method in brief: as §3
Rattus norvegicus [10] = organism: Rattus norvegicus; assay: as §4; format: functional; method in brief: as §2
[11] = Neuroprotective activity in Sprague-Dawley rat DA neuron death PD model assessed as survival of Th immunopositive cells at 100 uM after 10 days by immunofluorescence assay relative to control; format: functional; details: 240 h, read-out: Survival; method in brief: as §2
Rattus norvegicus [12] = organism: Rattus norvegicus; assay: Antioxidant activity in Sprague-Dawley rat DA neuron assessed as reduction in ferrous iron-mediated neuron death at 5 uM; format: functional
Method in brief: (§5)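 Midbrain cultures with DA cell death driven by a Fenton-type reaction, ferrous iron reacting with molecular oxygen in the medium (chronic oxidative stress). Test compound 1-10 µM; desferrioxamine 10 µM as positive control. Readout is DA neuron (TH+) survival. P < 0.05 vs control cultures.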

Astrocyte [13] = assay: Neuroprotective activity in Sprague-Dawley rat astrocytes assessed as effect on vimentin positive cell density and morphology at 100 uM by fluorescence microscopic method; format: functional, cell-based; method in brief: as §3
Rattus norvegicus [14] = organism: Rattus norvegicus; assay: Antioxidant activity in Sprague-Dawley rat DA neuron assessed as reduction in ferrous iron-mediated neuron death at 10 uM; format: functional; method in brief: as §5

| SMILES | Activity (Rattus norvegicus [1]) | further results |
| --- | --- | --- |
| Nc1ccc2ncc(-c3cnc4ccccc4c3)nc2c1 | Active |  |
| C#CCNc1ccc2nc(C)c(-c3cc(OC)c(OC)c(OC)c3)nc2c1 |  | Activity (Astrocyte [2]): inactive |
| Cc1nc2ccc(N)cc2nc1C | inactive |  |
| C#CCNc1ccc2nc(C)c(-c3ccccc3)nc2c1 | Active |  |
| COc1ccc(-c2nc3cc(N)ccc3nc2C)cc1OC | inactive |  |
| Cc1nc2cc(Br)c(N)c(Cl)c2nc1-c1ccccc1 | inactive |  |
| C#CC(C)(C)Nc1ccc2nc(C)c(-c3ccccc3)nc2c1 | inactive | Activity (Astrocyte [2]): inactive |
| Nc1ccc2ncc(Cl)nc2c1 | Active |  |
| Cc1nc2ccc(N)cc2nc1-c1ccc(Cl)c(Cl)c1 | Active |  |
| Nc1ccc2ncc(-c3ccc4ccccc4c3)nc2c1 | Active |  |
| Nc1ccc2nc(-c3ccccc3)cnc2c1 |  | Activity (Astrocyte [3]): inactive; viability at 50 µM [4]: 187%; viability at 10 µM [5]: 134%; Activity (Astrocyte [6]): inactive |
| C#CCNc1ccc2nc(C)c(-c3ccc(F)cc3)nc2c1 | Active |  |
| C#CCNc1ccc2nc(C)c(-c3ccc(Cl)c(Cl)c3)nc2c1 | inactive | Activity (Astrocyte [2]): inactive |
| COc1ccc(-c2nc3cc(N)ccc3nc2C)cc1 | inactive |  |
| Nc1ccc2ncc(-c3ccc(F)cc3)nc2c1 | Active | Activity (Astrocyte [3]): inactive; viability at 10 µM [5]: 144%; Activity (Astrocyte [6]): inactive |
| Cc1nc2ccc(N)cc2nc1-c1ccc2ccccc2c1 | inactive |  |
| C#CCNc1ccc2ncc(-c3ccc(F)cc3)nc2c1 | Active | Activity (Astrocyte [3]): inactive; Activity (Astrocyte [6]): Active |
| COc1ccc(C#Cc2cnc3ccc(N)cc3n2)cc1 | inactive |  |
| Cc1nc2ccc(N)cc2nc1-c1ccc(-c2ccccc2)cc1 | inactive |  |
| CCCC(=O)Nc1ncnc2c1ncn2[C@@H]1O[C@@H]2COP(=O)(O)O[C@H]2[C@H]1OC(=O)CCC [BUCLADESINE] |  | viability at 1000 µM [7]: 225%; Activity (Rattus norvegicus [8]): Active; Activity (Astrocyte [9]): Active |

| SMILES | Activity (Rattus norvegicus [1]) | further results |
| --- | --- | --- |
| Cc1nc2ccc(N)cc2nc1-c1ccc(F)cc1 | Active |  |
| Cc1nc2ccc(N)c(Br)c2nc1-c1ccccc1 | Active | Activity (Rattus norvegicus [10]): inactive |
| C#CCNc1ccc2nc(C)c(-c3ccc(C)cc3)nc2c1 | inactive | Activity (Astrocyte [2]): inactive |
| Cc1ccc(-c2nc3cc(N)ccc3nc2C)cc1 | inactive |  |
| Cc1nc2ccc(N)cc2nc1-c1ccccc1 |  | viability at 100 µM [11]: 199%; Activity (Rattus norvegicus [12]): Active; Activity (Astrocyte [3]): inactive; Activity (Astrocyte [13]): Active |
| Cc1nc2ccc(N)c(Cl)c2nc1-c1ccccc1 | Active |  |
| CC(=O)N(O)CCCCCNC(=O)CCC(=O)N(O)CCCCCNC(=O)CCC(=O)N(O)CCCCCN |  | Activity (Rattus norvegicus [14]): Active |
| Nc1ccc2ncc(-c3cccc4ccccc34)nc2c1 | Active |  |
| C#CCNc1ccc2nc(C)c(-c3ccc(Cl)cc3)nc2c1 | inactive | Activity (Astrocyte [2]): inactive |
| C#CCNc1ccc2nc(C)c(-c3ccc(OC)cc3)nc2c1 |  | Activity (Astrocyte [2]): inactive |
| Nc1ccc2ncc(-c3cccc(O)c3)nc2c1 | Active | Activity (Rattus norvegicus [10]): inactive |
| COc1cc(-c2cnc3ccc(N)cc3n2)cc(OC)c1OC | Active | Activity (Rattus norvegicus [10]): inactive |
| C#CCNc1ccc2nc(C)c(-c3ccccc3)nc2c1Br | Active |  |
| C#CCNc1ccc2nc(C)c(-c3ccc4ccccc4c3)nc2c1 | inactive | Activity (Astrocyte [2]): inactive |
| Cc1nc2ccc(N)cc2nc1-c1ccc(Cl)cc1 | inactive |  |
| COc1ccc(-c2nc3cc(N)ccc3nc2-c2ccccc2)cc1 | inactive |  |
| C#CCNc1ccc2ncc(-c3ccccc3)nc2c1 | Active | Activity (Astrocyte [3]): inactive; viability at 10 µM [5]: 212%; Activity (Astrocyte [6]): Active |
| C#Cc1cnc2ccc(N)cc2n1 | inactive |  |
| Nc1ccc2ncc(-c3cccnc3)nc2c1 | Active |  |
